Calls of active or inactive are those of the source. The calls are words filed in the database; no cut-off is given here.
Test system: RS4-11
Assay: Antiproliferative activity against human RS4:11 cells assessed as growth inhibition at 20 uM after 48 hrs by CCK-8 assay relative to control
Type: functional
Settings: not given
Method in brief: (§1)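 Single-dose screen at 20 μM in RS4;11 (human ALL), HL-60 (human promyelocytic leukemia) and HEK293T (normal-cell model). Cells exposed 48 h, viability read by CCK-8, growth inhibition ratio expressed relative to control.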

| Compound | growth inhibition (GI) |
| --- | --- |
| Cc1ccc(Cc2nnc(NC(=O)/C(C#N)=C/c3ccccc3OS(=O)(=O)c3ccccc3[N+](=O)[O-])s2)cc1 | inactive |
| N#C/C(=C\c1cccc(OS(=O)(=O)c2cccs2)c1)C(=O)Nc1nnc(-c2cccs2)s1 | inactive |

Same assay, conditions: RS4-11, 48 h, read-out: GI

| Compound | inhibition of growth at 20 µM [%] |
| --- | --- |
| Cc1ccc(S(=O)(=O)Oc2cccc(/C=C(\C#N)C(=O)Nc3nnc(-c4ccccc4)s3)c2)cc1 | 35 |
| Cc1nnc(NC(=O)/C(C#N)=C/c2cccc(OS(C)(=O)=O)c2)s1 | 33 |
| N#C/C(=C\c1ccccc1OS(=O)(=O)c1ccc(Cl)cc1)C(=O)Nc1nnc(Cc2ccccc2)s1 | 73 |
| N#C/C(=C\c1ccccc1OS(=O)(=O)c1ccc(Cl)cc1)C(=O)Nc1nnc(Cc2ccc(Cl)cc2)s1 | 64 |
| N#C/C(=C\c1ccccc1OS(=O)(=O)c1ccc(Cl)cc1)C(=O)Nc1nnc(Cc2cccc3ccccc23)s1 | 68 |
| N#C/C(=C\c1ccccc1OS(=O)(=O)c1ccc(F)cc1)C(=O)Nc1nnc(Cc2cccc(F)c2)s1 | 72 |
| N#C/C(=C\c1ccccc1OS(=O)(=O)c1ccc(F)cc1)C(=O)Nc1nnc(Cc2ccccc2)s1 | 69 |
| N#C/C(=C\c1cccc(NS(=O)(=O)c2ccc(F)cc2)c1)C(=O)Nc1nnc(-c2cccs2)s1 | 22 |
| COc1ccc(Cc2nnc(NC(=O)/C(C#N)=C/c3ccccc3OS(=O)(=O)c3ccccc3[N+](=O)[O-])s2)cc1 | 68 |
| N#C/C(=C\c1ccccc1OS(=O)(=O)c1ccc(F)cc1)C(=O)Nc1nnc(Cc2ccc(Cl)cc2)s1 | 64 |
| N#C/C(=C\c1ccccc1OS(=O)(=O)c1ccccc1[N+](=O)[O-])C(=O)Nc1nnc(Cc2ccc(F)cc2)s1 | 61 |
| CS(=O)(=O)Oc1ccc(/C=C(\C#N)C(=O)Nc2nnc(-c3cccs3)s2)cc1 | 13 |
| N#C/C(=C\c1ccccc1OS(=O)(=O)c1ccc(Cl)cc1)C(=O)Nc1nnc(Cc2cccc(F)c2)s1 | 71 |
| Cc1ccc(Cc2nnc(NC(=O)/C(C#N)=C/c3ccccc3OS(=O)(=O)c3ccc(F)cc3)s2)cc1 | 73 |
| Cc1ccc(Cc2nnc(NC(=O)/C(C#N)=C/c3ccccc3OS(=O)(=O)c3ccc([N+](=O)[O-])cc3)s2)cc1 | 64 |
| Cc1ccc(S(=O)(=O)Oc2cccc(/C=C(\C#N)C(=O)Nc3nnc(-c4ccccc4Cl)s3)c2)cc1 | 44 |

Test system: HL-60
Assay: Antiproliferative activity against human HL60 cells assessed as growth inhibition at 20 uM after 48 hrs by CCK-8 assay relative to control
Type: functional
Settings: not given
Method in brief: as §1

| Compound | growth inhibition (GI) |
| --- | --- |
| N#C/C(=C\c1cccc(NS(=O)(=O)c2ccc(F)cc2)c1)C(=O)Nc1nnc(-c2cccs2)s1 | inactive |
| CS(=O)(=O)Oc1ccc(/C=C(\C#N)C(=O)Nc2nnc(-c3cccs3)s2)cc1 | inactive |

Same assay, conditions: HL-60, 48 h, read-out: GI

| Compound | inhibition of growth at 20 µM [%] |
| --- | --- |
| Cc1ccc(S(=O)(=O)Oc2cccc(/C=C(\C#N)C(=O)Nc3nnc(-c4ccccc4)s3)c2)cc1 | 63 |
| Cc1ccc(Cc2nnc(NC(=O)/C(C#N)=C/c3ccccc3OS(=O)(=O)c3ccccc3[N+](=O)[O-])s2)cc1 | 33 |
| Cc1nnc(NC(=O)/C(C#N)=C/c2cccc(OS(C)(=O)=O)c2)s1 | 20 |
| N#C/C(=C\c1ccccc1OS(=O)(=O)c1ccc(Cl)cc1)C(=O)Nc1nnc(Cc2ccccc2)s1 | 26 |
| N#C/C(=C\c1ccccc1OS(=O)(=O)c1ccc(Cl)cc1)C(=O)Nc1nnc(Cc2ccc(Cl)cc2)s1 | 15 |
| N#C/C(=C\c1ccccc1OS(=O)(=O)c1ccc(Cl)cc1)C(=O)Nc1nnc(Cc2cccc3ccccc23)s1 | 15 |
| N#C/C(=C\c1ccccc1OS(=O)(=O)c1ccc(F)cc1)C(=O)Nc1nnc(Cc2cccc(F)c2)s1 | 22 |
| N#C/C(=C\c1ccccc1OS(=O)(=O)c1ccc(F)cc1)C(=O)Nc1nnc(Cc2ccccc2)s1 | 22 |
| COc1ccc(Cc2nnc(NC(=O)/C(C#N)=C/c3ccccc3OS(=O)(=O)c3ccccc3[N+](=O)[O-])s2)cc1 | 25 |
| N#C/C(=C\c1ccccc1OS(=O)(=O)c1ccc(F)cc1)C(=O)Nc1nnc(Cc2ccc(Cl)cc2)s1 | 20 |
| N#C/C(=C\c1ccccc1OS(=O)(=O)c1ccccc1[N+](=O)[O-])C(=O)Nc1nnc(Cc2ccc(F)cc2)s1 | 35 |
| N#C/C(=C\c1ccccc1OS(=O)(=O)c1ccc(Cl)cc1)C(=O)Nc1nnc(Cc2cccc(F)c2)s1 | 42 |
| Cc1ccc(Cc2nnc(NC(=O)/C(C#N)=C/c3ccccc3OS(=O)(=O)c3ccc(F)cc3)s2)cc1 | 11 |
| Cc1ccc(Cc2nnc(NC(=O)/C(C#N)=C/c3ccccc3OS(=O)(=O)c3ccc([N+](=O)[O-])cc3)s2)cc1 | 17 |
| Cc1ccc(S(=O)(=O)Oc2cccc(/C=C(\C#N)C(=O)Nc3nnc(-c4ccccc4Cl)s3)c2)cc1 | 67 |
| N#C/C(=C\c1cccc(OS(=O)(=O)c2cccs2)c1)C(=O)Nc1nnc(-c2cccs2)s1 | 30 |

Test system: not listed separately
Assay: Cytotoxicity against HEK293T cells assessed as growth inhibition at 20 uM after 48 hrs by CCK8 assay relative to control
Type: cell-based, HEK-293T
Settings: human, HEK293T cells; read-out: GI
Method in brief: as §1

| Compound | inhibition at 48 h, 20 µM [%] |
| --- | --- |
| Cc1ccc(S(=O)(=O)Oc2cccc(/C=C(\C#N)C(=O)Nc3nnc(-c4ccccc4)s3)c2)cc1 | 52 |
| Cc1ccc(Cc2nnc(NC(=O)/C(C#N)=C/c3ccccc3OS(=O)(=O)c3ccccc3[N+](=O)[O-])s2)cc1 | 6 |
| Cc1nnc(NC(=O)/C(C#N)=C/c2cccc(OS(C)(=O)=O)c2)s1 | 20 |
| N#C/C(=C\c1ccccc1OS(=O)(=O)c1ccc(Cl)cc1)C(=O)Nc1nnc(Cc2ccccc2)s1 | 25 |
| N#C/C(=C\c1ccccc1OS(=O)(=O)c1ccc(Cl)cc1)C(=O)Nc1nnc(Cc2ccc(Cl)cc2)s1 | 14 |
| N#C/C(=C\c1ccccc1OS(=O)(=O)c1ccc(Cl)cc1)C(=O)Nc1nnc(Cc2cccc3ccccc23)s1 | 16 |
| N#C/C(=C\c1ccccc1OS(=O)(=O)c1ccc(F)cc1)C(=O)Nc1nnc(Cc2cccc(F)c2)s1 | 17 |
| N#C/C(=C\c1ccccc1OS(=O)(=O)c1ccc(F)cc1)C(=O)Nc1nnc(Cc2ccccc2)s1 | 6 |
| N#C/C(=C\c1cccc(NS(=O)(=O)c2ccc(F)cc2)c1)C(=O)Nc1nnc(-c2cccs2)s1 | 29 |
| COc1ccc(Cc2nnc(NC(=O)/C(C#N)=C/c3ccccc3OS(=O)(=O)c3ccccc3[N+](=O)[O-])s2)cc1 | 18 |
| N#C/C(=C\c1ccccc1OS(=O)(=O)c1ccc(F)cc1)C(=O)Nc1nnc(Cc2ccc(Cl)cc2)s1 | 14 |
| N#C/C(=C\c1ccccc1OS(=O)(=O)c1ccccc1[N+](=O)[O-])C(=O)Nc1nnc(Cc2ccc(F)cc2)s1 | 6 |
| CS(=O)(=O)Oc1ccc(/C=C(\C#N)C(=O)Nc2nnc(-c3cccs3)s2)cc1 | 19 |
| N#C/C(=C\c1ccccc1OS(=O)(=O)c1ccc(Cl)cc1)C(=O)Nc1nnc(Cc2cccc(F)c2)s1 | 29 |
| Cc1ccc(Cc2nnc(NC(=O)/C(C#N)=C/c3ccccc3OS(=O)(=O)c3ccc(F)cc3)s2)cc1 | 11 |
| Cc1ccc(Cc2nnc(NC(=O)/C(C#N)=C/c3ccccc3OS(=O)(=O)c3ccc([N+](=O)[O-])cc3)s2)cc1 | 9 |
| Cc1ccc(S(=O)(=O)Oc2cccc(/C=C(\C#N)C(=O)Nc3nnc(-c4ccccc4Cl)s3)c2)cc1 | 55 |
| N#C/C(=C\c1cccc(OS(=O)(=O)c2cccs2)c1)C(=O)Nc1nnc(-c2cccs2)s1 | 50 |

From ChEMBL document CHEMBL4627348, “Synthesis of (1,3,4-thiadiazol-2-yl)-acrylamide derivatives as potential antitumor agents against acute leukemia cells” (Bioorg Med Chem Lett, 2020)
